From ChEMBL document CHEMBL4431310, “Characterization and in vitro activity of a branched peptide boronic acid that interacts with HIV-1 RRE RNA” (Bioorg Med Chem, 2016)
Calls of active or inactive are those of the source. The calls are words filed in the database; no cut-off is given here. *1 amine or outer side, *2 acyl side, *3 side chain or, on linkers, in order; H or OH if unused. Where a SMILES comes first, the peptide text is derived from it. Side-chain parts run from the residue outwards. [ ]: non-standard residue; d: D form. The star is where a group is joined. X4 = NCCCC[C@H](NC(=O)[C@@H](N)CCCCNC(=O)c1ccc(B(O)O)cc1)C(=O)N[C@@H](Cc1ccc(B(O)O)cc1)C(=O)*; X1 = N[C@@H](Cc1ccc(B(O)O)cc1)C(=O)N[C@@H](Cc1ccc(O)cc1)C(=O)N[C@@H](Cc1ccc(B(O)O)cc1)C(=O)*; X2 = NCCCC[C@H](NC(=O)[C@@H](N)CCCCN)C(=O)N[C@@H](CCCCNC(=O)c1ccc(B(O)O)cc1)C(=O)*; X3 = NCCCC[C@H](N)C(=O)N[C@@H](CCCCNC(=O)c1ccc(B(O)O)cc1)C(=O)*; Phe(4-B(OH)2) = N[C@@H](Cc1ccc(B(O)O)cc1)C(=O)O; Benzoyl(4-B(OH)2) = O=C(c1ccc(B(O)O)cc1)*; εLys = N[C@@H](CCCCN[*:1])C(=O)[*:2]

Tests used:
[1] = biological target: Rev responsive element (RRE) RNA; assay: Binding affinity to HIV-1 RRE 2B RNA measured after 4 hrs by dot blot assay; type: nucleic-acid assay, Human immunodeficiency virus 1
Summary of the method: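 RNA at 0.4 nM titrated with peptide 0.001–100 µM for 4 h at rt, filtered through nitrocellulose, washed twice, imaged by phosphorimaging. Kd from four-parameter logistic fit of densitometry; triplicate, SD reported.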

[2] = system: Human immunodeficiency virus 1; assay: Antiviral activity against HIV-1 NL4-3 infected monkey 5BD.1 cells assessed as reduction in p24 production at 10 uM measured over 24 hrs by p24 ELISA; type: functional
[3] = system: Human immunodeficiency virus 1; assay: Antiviral activity against HIV-1 NL4-3 infected in human U87 cells expressing CD4.CXCR4 assessed as inhibition of p24 production at 10 uM measured after 4 days by p24 ELISA; type: functional, organism-based
[4] = system: Rev responsive element (RRE) RNA; assay: Binding affinity to HIV-1 RRE 2B RNA assessed as protection against RNase A-mediated RRE 2B cleavage at C33 of loop B preincubated for 4 hrs followed by addition of RNase A at 20 uM measured after 1 hr by nuclease protection assay; type: nucleic-acid assay; conditions: Human immunodeficiency virus 1
Summary of the method: (§1)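 5'-32P-labeled RRE IIB (10 nM) mixed with unlabeled RRE IIB (200 nM), heated to 95 °C for 3 min and snap-cooled. Incubated with peptide (up to 20 µM) on ice for 4 h in 10 mM Tris pH 7, 100 mM KCl, 10 mM MgCl2. Digested on ice with RNase V1 (0.002 U, 10 min), RNase T1 (1 U, 1 h) or RNase A (20 ng, 1 h). Stopped with inactivation/precipitation buffer, run on 12% urea PAGE, read by autoradiography against an alkaline hydrolysis ladder.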

[5] = biological target: Rev responsive element (RRE) RNA; assay: Binding affinity to HIV-1 RRE 2B RNA in presence of 1000-fold excess tRNA; type: nucleic-acid assay, Human immunodeficiency virus 1
[6] = system: Rev responsive element (RRE) RNA; assay: Binding affinity to HIV-1 RRE 2B RNA assessed as protection against RNase A-mediated RRE 2B cleavage at C21 and U24 preincubated for 4 hrs followed by addition of RNase A measured up to 20 uM after 1 hr by nuclease protection assay; type: nucleic-acid assay; conditions: Human immunodeficiency virus 1; summary of the method: as §1
[7] = Binding affinity to HIV-1 TAR RNA; parameters: species or system Human immunodeficiency virus 1
[8] = system: Rev responsive element (RRE) RNA; assay: Binding affinity to HIV-1 RRE 2B RNA assessed as protection against RNase T1-mediated RRE 2B cleavage at G10 and G11 preincubated for 4 hrs followed by addition of RNase T1 at 20 uM measured after 1 hr by nuclease protection assay; type: nucleic-acid assay; conditions: Human immunodeficiency virus 1; summary of the method: as §1
[9] = biological target: Rev responsive element (RRE) RNA; assay: Binding affinity to HIV-1 RRE 2B RNA measured after 4 hrs by EMSA; type: nucleic-acid assay, Human immunodeficiency virus 1
[10] = system: Rev responsive element (RRE) RNA; assay: Binding affinity to HIV-1 RRE 2B RNA assessed as protection against RNase A-mediated RRE 2B cleavage at U9 and G34 preincubated for 4 hrs followed by addition of RNase A at 20 uM measured after 1 hr by nuclease protection assay; type: nucleic-acid assay; conditions: Human immunodeficiency virus 1; summary of the method: as §1
[11] = system: Human immunodeficiency virus 1; assay: Antiviral activity against HIV-1 NL4-3 infected in human U87 cells expressing CD4.CXCR4 assessed as inhibition of p24 production at 100 uM measured after 4 days by p24 ELISA; type: functional, organism-based
[12] = Toxicity against human U87 cells expressing CD4.CXCR4 assessed as cell viability at 10 uM measured after 24 hrs by MTT assay; type: cell-based, U-87MG ATCC; conditions: read-out: Activity
[13] = system: Rev responsive element (RRE) RNA; assay: Binding affinity to HIV-1 RRE 2B RNA assessed as protection against RNase T1-mediated RRE 2B cleavage preincubated for 4 hrs followed by addition of RNase T1 measured up to 20 uM after 1 hr by nuclease protection assay; type: nucleic-acid assay; conditions: Human immunodeficiency virus 1; summary of the method: as §1
[14] = system: HeLa; assay: Cytotoxicity in human HeLa cells assessed as cell viability at 100 nM to 10 uM measured over 24 hrs by MTT assay; type: cell-based; conditions: 0.1 µM
[15] = system: Rev responsive element (RRE) RNA; assay: Binding affinity to HIV-1 RRE 2B RNA assessed as protection against RNase V1-mediated RRE 2B cleavage at G17 and C18 preincubated for 4 hrs followed by addition of RNase V1 measured after 10 mins by nuclease protection assay; type: nucleic-acid assay; conditions: Human immunodeficiency virus 1; summary of the method: as §1
[16] = system: Rev responsive element (RRE) RNA; assay: Selectivity ratio of Kd for HIV-1 RRE 2B RNA to Kd for HIV-1 RRE 2B RNA in presence of 1000-fold excess tRNA; type: nucleic-acid assay; conditions: Human immunodeficiency virus 1
[17] = system: Human immunodeficiency virus 1; assay: Antiviral activity against HIV-1 NL4-3 infected in human U87 cells expressing CD4.CXCR4 assessed as inhibition of p24 production measured after 4 days by p24 ELISA; type: functional, organism-based

| Compound | Kd [1] [µM] | inhibition [2] | inhibition [3] | further results |
| --- | --- | --- | --- | --- |
| NCCCC[C@H](NC(=O)[C@H](CCCCN)NC(=O)[C@H](CCCCNC(=O)[C@H](Cc1ccccc1)NC(=O)[C@H](CCCCNC(=O)c1ccc(B(O)O)cc1)NC(=O)[C@@H](N)CCCCN)NC(=O)[C@H](Cc1ccccc1)NC(=O)[C@H](CCCCNC(=O)c1ccc(B(O)O)cc1)NC(=O)[C@@H](N)CCCCN)C(=O)N[C@@H](Cc1c[nH]c2ccccc12)C(=O)N[C@@H](Cc1ccc(O)cc1)C(=O)O (H-KK(Benzoyl(4-B(OH)2))FK([Phe-X3])KKWY-OH) | 27.2 | Active | inactive | – |
| N[C@@H](Cc1ccc(B(O)O)cc1)C(=O)N[C@@H](Cc1ccc(O)cc1)C(=O)N[C@@H](Cc1ccc(B(O)O)cc1)C(=O)NCCCC[C@H](NC(=O)[C@H](Cc1ccc(B(O)O)cc1)NC(=O)[C@H](Cc1ccc(O)cc1)NC(=O)[C@@H](N)Cc1ccc(B(O)O)cc1)C(=O)O | > 100 | – | – | – |
| C[C@@H](O)[C@H](NC(=O)[C@@H]1CCCN1C(=O)[C@H](CCCCNC(=O)[C@H](CCCCN)NC(=O)[C@H](Cc1ccc(O)cc1)NC(=O)[C@@H](N)Cc1c[nH]c2ccccc12)NC(=O)[C@H](CCCCN)NC(=O)[C@H](Cc1ccc(O)cc1)NC(=O)[C@@H](N)Cc1c[nH]c2ccccc12)C(=O)N[C@@H](Cc1c[nH]c2ccccc12)C(=O)N[C@@H](Cc1ccc(O)cc1)C(=O)O (H-WYKK([Lys-Tyr-Trp])PTWY-OH) | 28.5 | Active | inactive | – |
| CCc1c(C)nc2sc(C(N)=O)c(N)c2c1C | – | Active | – | – |
| Nc1ccn([C@@H]2CS[C@H](CO)O2)c(=O)n1 | – | – | Active | inhibition [11]: Active |
| CC(C)C[C@H](NC(=O)[C@H](CCCCN)NC(=O)[C@H](CCCCNC(=O)[C@H](CCCCN)NC(=O)[C@H](CCCCNC(=O)c1ccc(B(O)O)cc1)NC(=O)[C@@H](N)CCCCN)NC(=O)[C@H](CCCCN)NC(=O)[C@H](CCCCNC(=O)c1ccc(B(O)O)cc1)NC(=O)[C@@H](N)CCCCN)C(=O)N[C@@H](CCCCN)C(=O)N[C@@H](Cc1ccc(O)cc1)C(=O)O (H-KK(Benzoyl(4-B(OH)2))KK([Lys-X3])KLKY-OH) | 58.4 | Active | inactive | – |
| NCCCC[C@H](NC(=O)[C@H](CC(N)=O)NC(=O)[C@H](Cc1ccc(B(O)O)cc1)NC(=O)[C@H](Cc1ccc(O)cc1)NC(=O)[C@H](Cc1ccc(B(O)O)cc1)NC(=O)[C@H](Cc1ccc(B(O)O)cc1)NC(=O)[C@H](Cc1ccc(O)cc1)NC(=O)[C@@H](N)Cc1ccc(B(O)O)cc1)C(=O)N[C@@H](CO)C(=O)N[C@@H](Cc1ccc(O)cc1)C(=O)O (H-[Phe(4-B(OH)2)]Y[Phe(4-B(OH)2)][Phe(4-B(OH)2)]Y[Phe(4-B(OH)2)]NKSY-OH) | 27.2 | – | – | – |
| Cc1cn([C@H]2C[C@H](N=[N+]=[N-])[C@@H](CO)O2)c(=O)[nH]c1=O | – | – | Active | inhibition [11]: Active |
| NCCCC[C@H](NC(=O)[C@H](Cc1ccc(O)cc1)NC(=O)[C@@H](N)CCCCNC(=O)c1ccc(B(O)O)cc1)C(=O)NCCCC[C@H](NC(=O)[C@H](CCCCN)NC(=O)[C@H](Cc1ccc(O)cc1)NC(=O)[C@@H](N)CCCCNC(=O)c1ccc(B(O)O)cc1)C(=O)N[C@@H](Cc1cnc[nH]1)C(=O)N[C@@H](CCCCN)C(=O)N[C@@H](CCCCN)C(=O)N[C@@H](Cc1ccc(O)cc1)C(=O)O (H-K(Benzoyl(4-B(OH)2))YKK([Lys-Tyr-εLys-Benzoyl(4-B(OH)2)])HKKY-OH) | 86.5 | Active | inactive | – |

More lines, in order of falling Kd [1], values ahead:

| Kd [1] [µM] | Compound | inhibition [2] | inhibition [3] | further results |
| --- | --- | --- | --- | --- |
| 26.8 | C[C@@H](O)[C@H](NC(=O)[C@H](Cc1ccc(B(O)O)cc1)NC(=O)[C@H](CCCCNC(=O)[C@H](CCCCNC(=O)c1ccc(B(O)O)cc1)NC(=O)[C@H](CCCCN)NC(=O)[C@@H](N)CCCCN)NC(=O)[C@H](CCCCNC(=O)c1ccc(B(O)O)cc1)NC(=O)[C@H](CCCCN)NC(=O)[C@@H](N)CCCCN)C(=O)N[C@@H](CO)C(=O)N[C@@H](Cc1ccc(O)cc1)C(=O)O (H-KKK(Benzoyl(4-B(OH)2))K(X2)[Phe(4-B(OH)2)]TSY-OH) | Active | inactive | – |
| 17.7 | NCCCC[C@H](NC(=O)[C@H](CC(N)=O)NC(=O)[C@H](CCCCN)NC(=O)[C@H](Cc1ccc(B(O)O)cc1)NC(=O)[C@H](Cc1ccc(O)cc1)NC(=O)[C@@H](N)Cc1ccc(B(O)O)cc1)C(=O)N[C@@H](CO)C(=O)N[C@@H](Cc1ccc(O)cc1)C(=O)O (H-[Phe(4-B(OH)2)]Y[Phe(4-B(OH)2)]KNKSY-OH) | – | – | – |
| 8.7 | NCCCC[C@H](NC(=O)[C@H](CC(N)=O)NC(=O)[C@H](CCCCNC(=O)[C@H](Cc1ccc(B(O)O)cc1)NC(=O)[C@H](Cc1ccc(O)cc1)NC(=O)[C@@H](N)Cc1ccc(B(O)O)cc1)NC(=O)[C@H](Cc1ccc(B(O)O)cc1)NC(=O)[C@H](Cc1ccc(O)cc1)NC(=O)[C@@H](N)Cc1ccc(B(O)O)cc1)C(=O)N[C@@H](CO)C(=O)N[C@@H](Cc1ccc(O)cc1)C(=O)O (H-[Phe(4-B(OH)2)]Y[Phe(4-B(OH)2)]K(X1)NKSY-OH) | – | Active | Activity [4]: inactive; Kd [5]: 26.4 µM; Activity [6]: Active; inhibition at 10 µM ([2]; Human immunodeficiency virus 1, NL4-3, in Primates): 70%; Kd [7]: 5.2 µM; Activity [8]: inactive; Kd [9]: 4.6 µM; Activity [10]: inactive; inhibition [11]: Active; viability at 24 h, 10 µM [12]: > 80%; Activity [13]: inactive; Activity [14]: Non-Toxic; Activity [15]: Dose-dependent effect; Selectivity ratio [16]: 3; inhibition [17]: Dose-dependent effect; IC50 ([17]; Human immunodeficiency virus 1, NL4-3, U-87 MG, 96 h): 5 µM |
| 3.3 | NCCCC[C@H](NC(=O)[C@H](CCCCN)NC(=O)[C@H](CCCCNC(=O)c1ccc(B(O)O)cc1)NC(=O)[C@H](CCCCNC(=O)[C@H](Cc1ccc(B(O)O)cc1)NC(=O)[C@H](CCCCN)NC(=O)[C@@H](N)CCCCNC(=O)c1ccc(B(O)O)cc1)NC(=O)[C@H](Cc1ccc(B(O)O)cc1)NC(=O)[C@H](CCCCN)NC(=O)[C@@H](N)CCCCNC(=O)c1ccc(B(O)O)cc1)C(=O)N[C@@H](Cc1ccc(O)cc1)C(=O)O (H-K(Benzoyl(4-B(OH)2))K[Phe(4-B(OH)2)]K(X4)K(Benzoyl(4-B(OH)2))KKY-OH) | Active | inactive | – |
| 1.4 | NCCCC[C@H](NC(=O)[C@H](CCCCN)NC(=O)[C@@H](N)Cc1c[nH]c2ccccc12)C(=O)NCCCC[C@H](NC(=O)[C@H](CCCCN)NC(=O)[C@H](CCCCN)NC(=O)[C@@H](N)Cc1c[nH]c2ccccc12)C(=O)N[C@@H](CCCCNC(=O)c1ccc(B(O)O)cc1)C(=O)N[C@@H](Cc1ccc(O)cc1)C(=O)N[C@@H](Cc1c[nH]c2ccccc12)C(=O)N[C@@H](Cc1ccc(O)cc1)C(=O)O (H-WKKK([Lys-Lys-Trp])K(Benzoyl(4-B(OH)2))YWY-OH) | Active | inactive | – |
